From paper PMC4593655 (Bioorganic & medicinal chemistry, 2015)

Key:
[1] = tested on: NCI full panel of 60 cell lines; experiment: NCI 5-dose assay, full panel overview; type: cell-based, human; settings: for CC50: Homo sapiens, 60 cell, read-out: pLC50 MG_MID (converted); for cytotoxicity in NCI screen: in words; for pTGI MG_MID: mean graph midpoint over all tested cell lines; for pTGI No. giving positive results: number of cell lines for which TGI ≤100 μM; for cellular lines with 50% growth inhibition at submicromolar concentrations: number of cell lines of those tested
Method in brief: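 Five-dose NCI standard protocol screen of test compound against 60 human tumour lines from nine cancer types. pGI₅₀, pTGI and pLC₅₀ are −log molar concentrations giving 50% net growth inhibition, total growth inhibition and 50% net cell death. MG_MID is the arithmetic mean over all tested lines. Counts give the lines with each value ≤100 μM. Where an effect was not reached, the highest tested concentration was used.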

tubulin = experiment: Inhibition of colchicine binding to tubulin; settings: data not presented
purified tubulin = experiment: Assembly of purified tubulin; type: biochemical; settings: data not presented
K562 cells [2] = experiment: Cell morphology under light microscopy; type: cell-based, human; settings: K562, 48 h, 10 and 25 μM
Method in brief: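 K562 cells, cultured in medium with 5% FBS, 100 U/mL penicillin and 100 μg/mL streptomycin at 37 °C under 5% CO₂, were seeded at 8 × 10³/well and exposed to test compound for 48 h alongside untreated control. Morphology was then examined by light microscopy at 200× magnification.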

K562 cells [3] = experiment: Hoechst 33342 nuclear staining, fluorescence microscopy; type: cell-based, human; settings: 10 μM, 48 h
Method in brief: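 K562 cells were plated at 8 × 10³/well on poly-D-lysine-coated plates and left to adhere overnight. They were prestained with Hoechst 33342 in medium for 30 min, washed with PBS and resuspended in medium, then given test compound or vehicle for 48 h.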

pro-caspase 6 = experiment: Western blotting analysis of pro-caspase 6; type: cell-based, human; settings: K562, 10 μM, 48 h
Method in brief: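 K562 cells were seeded at 1.5 × 10⁵/well and treated 48 h with 10 μM test compound. Lysate protein was measured by Lowry assay, run on SDS-PAGE and transferred to nitrocellulose. Pro-caspase 3 and 6 were detected with specific alkaline phosphatase-conjugated antibodies. Loading was checked by Ponceau red and β-actin immunoblot, and bands were quantified by densitometry. Blots are representative of at least three experiments.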

K562 cells [4] = experiment: Annexin V-FITC/PI staining flow cytometry; type: cell-based, human; settings: 10 μM, 24 h
Method in brief: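 K562 cells were grown in RPMI 1640 with 5% FBS and antibiotics at 37 °C in 5% CO₂, then exposed to test compound for 24 h. Cells were harvested, centrifuged at 800 rpm for 10 min and washed in PBS. 10⁵ cells per sample were stained with annexin V-FITC plus PI for 15 min in the dark. Flow cytometry read FL1 (530 nm) and FL3 (>575 nm) over 10,000 events. Areas: C1 necrotic, C2 late apoptotic, C3 viable, C4 early apoptotic.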

Row | Compound | CC50 [1] | cytotoxicity in NCI screen [1] | pTGI MG_MID [1] | pTGI No. giving positive results [1] | cellular lines with 50% growth inhibition at submicromolar concentrations [1] | inhibition of colchicine binding to tubulin (tubulin) | effects on the assembly of purified tubulin (purified tubulin) | morphological changes (K562 cells [2]) | nuclear morphology typical of apoptosis (K562 cells [3]) | reduction in the level of pro-caspase 6 (pro-caspase 6) | necrotic cells (K562 cells [4])
1 | COc1ccc(NC(=O)COc2ccccc2)c(C(N)=O)c1 [Compound 17r, 5-Methoxy-2-(2-phenoxyacetamido)benzamide] | > 97.7 µM | low cytotoxicity | 4.31 | 25 | 30 of 56 | negligible effects | negligible effects |  |  |  | 
2 | NC(=O)c1cc(Cl)ccc1NC(=O)COc1ccccc1 [Compound 17f, 5-Chloro-2-(2-phenoxyacetamido)benzamide] | > 100 µM | low cytotoxicity | 4.14 | 10 | 3 of 57 | negligible effects | negligible effects |  |  |  | 
3 | COc1cc(NC(=O)COc2ccccc2)c(C(N)=O)cc1OC [Compound 17u, 4,5-Dimethoxy-2-(2-phenoxyacetamido)benzamide] | > 93.3 µM | low cytotoxicity | 4.31 | 23 | 26 of 58 | negligible effects | negligible effects | remarkable reduction in cell number and cell size | chromatin condensation and nuclear fragmentation | −50% | 
4 | NC(=O)c1cc(I)ccc1NC(=O)COc1ccccc1 [Compound 17j, 5-Iodo-2-(2-phenoxyacetamido)benzamide] | > 89.1 µM | low cytotoxicity | 4.45 | 25 | 44 of 56 | negligible effects | negligible effects | remarkable reduction in cell number and cell size | chromatin condensation and nuclear fragmentation | −20% | no necrotic cells were detected
